Cl transport mod: modulators of human KCC2 chloride dependent transport | KCC2 cells, thallium flux FluoZin-2 fluorescence | actives 2.2% (n = 190,000) | B-score of Tl+ flux slope (higher = more flux/activation; lower = inhibition) at 10 µM | AID 1456 | Q9H2X9;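 active = thallium flux slope and its plate-corrected score both differing from the plate sample mean at a set confidence after two filtering rounds, in either direction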;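 note: slope of fluorescence scaled to starting intensity during 10 to 20 s after thallium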
Lmaj promast: Leishmania major promastigote growth inhibition; inhibition, % at 10 µM; actives 9% (n = 200,000); AID 1063; Leishmania major promastigotes, resazurin fluorescence viability; in the data active = inhibition above about 50%;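 note: promastigotes grown with compound for 44 hours at 28 °C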
WT yeast gro inh: growth inhibition of WT yeast, mitochondrial fusion screen. inhibition, % at 10 µM. AID 1362. mitochondrial fusion phenotypic screen, WT strain. actives 2.1% (n = 190,000); in the data active = inhibition above about 58%; tested in S. cerevisiae
Diaphorase inh: diaphorase inhibition or chemical oxidation counter-screen. actives 0.69% (n = 190,000). diaphorase resazurin-to-resorufin fluorescence, NADH, 16 min; bacterial (C. kluyveri) enzyme, not human. inhibition, % at 20 µM;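 active = primary screen inhibition at 20 µM above a set limit, cut at about 50% in these data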;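 note: plate controls were DMSO with full reaction for no effect and wells lacking NADH for full effect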
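Assay system: diaphorase enzyme from Clostridium kluyveri. Quantity: enzyme working solution with 0.14 U/mL diaphorase. Schedule: reaction incubation of 16 min at room temperature. Technique: resorufin fluorescence, excitation 544 nm, emission 590 nm. Controls: No-NADH positive control and DMSO neutral control.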
Diaph act CS: diaphorase activation or chemical reduction counter-screen; activation factor at 20 µM; actives 0.005% (n = 190,000); Diaphorase/resazurin coupled assay, resorufin fluorescence, 16 min; stronger effect = higher value; 1 = vehicle wells, 0 = NADH-free wells; AID 1229;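 active = diaphorase activity raised at least twofold by the compound at 20 µM; inactive = activation factor below 2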
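Assay system: bacterial diaphorase enzyme (C. kluyveri) / Input: enzyme 0.07 U/mL final / Medium: 50 mM HEPES pH 7.4 with 4.542 mM MgCl2, 0.005% Tween 20 / Doses: single compound dose of 20 µM, 1% DMSO final / Incubation: 16 min enzyme reaction, ambient temperature / Signal: fluorescence, excitation 544 nm and emission 590 nm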
ROMK primary: modulates human ROMK potassium channel activity; actives 2% (n = 130,000); AID 1918; P48048; B-score at 10 µM; Tet-inducible ROMK, thallium flux fluorescence; actives lie on both sides;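 active = signal ratio slope over the read window, or its plate-corrected B-score, at least 3 SD from the plate mean, either direction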;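 note: B-score of the F/F0 ratio slope over 7 to 12 s after thallium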
Target sequence (P48048 whole entry, looked up): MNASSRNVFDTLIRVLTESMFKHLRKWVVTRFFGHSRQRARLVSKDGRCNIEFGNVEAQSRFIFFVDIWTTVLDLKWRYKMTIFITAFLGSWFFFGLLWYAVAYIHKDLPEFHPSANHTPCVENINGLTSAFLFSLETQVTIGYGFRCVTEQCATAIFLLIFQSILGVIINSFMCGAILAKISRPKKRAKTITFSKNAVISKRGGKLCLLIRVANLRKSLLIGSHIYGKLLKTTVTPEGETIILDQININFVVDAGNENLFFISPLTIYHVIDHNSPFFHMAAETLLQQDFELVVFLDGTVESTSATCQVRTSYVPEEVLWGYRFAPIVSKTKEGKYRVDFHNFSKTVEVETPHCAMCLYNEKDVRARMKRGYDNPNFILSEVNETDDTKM
The depositor's hits bear a star. Rows were chosen to be rich in hits. Some 12% of all compounds tested hit in one or more screens of this group.

What do the screens show for `Cn1c(NCc2ccco2)nc2c1c(=O)n(Cc1ccc(Cl)c(Cl)c1)c(=O)n2C`?
Lmaj promast: 16; WT yeast gro inh: 16; Diaphorase inh: 32; Diaph act CS: 0.7; ROMK primary: -0.83

What do the screens show for `CC1CCc2c(sc(NC(=O)CN3CCN(C(=O)c4ccco4)CC3)c2C#N)C1` (stereo not drawn)?
Cl transport mod: -1.6; Lmaj promast: 28; WT yeast gro inh: 19; Diaphorase inh: 15; Diaph act CS: 0.8; ROMK primary: -1.3

What do the screens show for `CN(C)S(=O)(=O)c1cccc(NC(=S)Nc2cccc3cnccc23)c1`?
Cl transport mod: 0.34

What do the screens show for `CCC(=O)Nc1nc2ccccc2n1Cc1ccc(Cl)cc1`?
Cl transport mod: 0.55; Lmaj promast: 99*; WT yeast gro inh: 64; Diaphorase inh: -9; Diaph act CS: 1.1; ROMK primary: -0.26

What do the screens show for `CN1CCc2nc3sc(C(=O)C45CC6CC(CC(C6)C4)C5)c(N)c3cc2C1`?
Lmaj promast: 96*; WT yeast gro inh: 11; Diaphorase inh: -6; Diaph act CS: 1.1; ROMK primary: -0.0028

How did Cc1cccc(N=N/C(=C\O)C(=O)c2cccs2)c1 do in these assays?
Cl transport mod: 0.33; Lmaj promast: 76*; WT yeast gro inh: 31; Diaphorase inh: 11; Diaph act CS: 0.9; ROMK primary: -0.14

Results for COc1ccc(NC(=O)c2ccco2)cc1NC(=O)c1cccs1 ?
Lmaj promast: 16; WT yeast gro inh: -10; Diaphorase inh: 11; Diaph act CS: 0.9

How did CCOc1cc(/C=N/N=C2/NC(=O)C(CC(=O)O)S2)ccc1OCc1ccccc1Cl (stereo not drawn) do in these assays?
Cl transport mod: 0.16; Lmaj promast: -10; WT yeast gro inh: -1; Diaphorase inh: -2; Diaph act CS: 1; ROMK primary: 1.7

What do the screens show for `CCOC(=O)c1cnc(SC)nc1Sc1ccccc1Cl`?
Cl transport mod: -0.74; Lmaj promast: -4; WT yeast gro inh: 67*; Diaphorase inh: 20; Diaph act CS: 0.8; ROMK primary: 0.092

Results for O=C(/C=C\c1ccc2c(c1)OCO2)Nc1nnc(SCC(=O)OCc2ccccc2)s1 ?
Cl transport mod: 0.48; Lmaj promast: 92*; WT yeast gro inh: -5; Diaphorase inh: 11; Diaph act CS: 0.9; ROMK primary: -0.031

How did O=S(=O)(Cc1ccccc1Cl)N1CCN(Cc2ccc3c(c2)OCO3)CC1 do in these assays?
Cl transport mod: -0.00034; Lmaj promast: 96*; WT yeast gro inh: -20; Diaphorase inh: 8; Diaph act CS: 0.9; ROMK primary: -0.58

How did CC(=O)c1nnn(-c2cccc(C#N)c2)c1C do in these assays?
Cl transport mod: 1.2; ROMK primary: -0.14

Results for COc1ccc2c(=O)c3c(=O)n(Cc4ccco4)c(-c4ccc(C)cc4)nc3oc2c1 ?
Lmaj promast: 59*; WT yeast gro inh: 16; Diaphorase inh: 24; Diaph act CS: 0.8; ROMK primary: 1.8

How did CC(CCc1ccccc1)NC(=O)Cc1cccs1 (stereo not drawn) do in these assays?
Cl transport mod: -0.35; Lmaj promast: -4; WT yeast gro inh: -7; Diaphorase inh: 14; Diaph act CS: 0.9; ROMK primary: 1.4

How did CCOc1ccc(NC(=O)C(Cc2ccccc2)N2C(=O)c3cccc4cccc(c34)C2=O)cc1 (stereo not drawn) do in these assays?
Cl transport mod: 0.041; Lmaj promast: -2; WT yeast gro inh: 2; Diaphorase inh: -1; Diaph act CS: 1; ROMK primary: 0.15

How did COCCCNCCCCSc1ccc(Cl)cc1 do in these assays?
Cl transport mod: -1; Lmaj promast: 95*; WT yeast gro inh: 9; Diaphorase inh: 10; Diaph act CS: 0.9; ROMK primary: -1.7

Results for COc1ccc(S(=O)(=O)N(C)CC(=O)NCc2ccco2)cc1 ?
Cl transport mod: 0.37; Lmaj promast: -2; WT yeast gro inh: 5; Diaphorase inh: 14; Diaph act CS: 0.9

Results for O=C(CN(Cc1ccccc1)S(=O)(=O)c1ccc(Br)cc1)NCc1ccco1 ?
Cl transport mod: -1.1; Lmaj promast: 100*; WT yeast gro inh: 13; Diaphorase inh: 15; Diaph act CS: 0.8

Results for Cn1cc(C(=O)c2ccc(Cl)cc2)cc1-c1nc2ccccc2n1C ?
Cl transport mod: -1.9; Lmaj promast: 33; WT yeast gro inh: 6; Diaphorase inh: 16; Diaph act CS: 0.8

Results for Cc1ccc(C2C3=C(CCCC3=O)N=C3c4ccccc4C(=O)C32)cc1 (stereo not drawn) ?
Cl transport mod: -2; Lmaj promast: 67*; WT yeast gro inh: -11; Diaphorase inh: 35; Diaph act CS: 0.7; ROMK primary: -0.46

What do the screens show for `COc1cccc(CSc2nc3cc4c(cc3cc2C)OCCO4)c1`?
Cl transport mod: 0.99; Lmaj promast: 57*; WT yeast gro inh: 28; Diaphorase inh: 16; Diaph act CS: 0.8; ROMK primary: 0.17

How did CCNc1nc(NCC)nc(N/N=C/c2ccc([N+](=O)[O-])o2)n1 do in these assays?
Cl transport mod: -0.65; Lmaj promast: 98*; WT yeast gro inh: -2; Diaphorase inh: 15; Diaph act CS: 0.9; ROMK primary: -0.12

How did CCOc1ccc(-c2nnc(-c3cccs3)o2)cc1OCC do in these assays?
Cl transport mod: -0.89; Lmaj promast: 46; WT yeast gro inh: 3; Diaphorase inh: 1; Diaph act CS: 1

What do the screens show for `O=C(c1ccco1)N1N=C(c2ccc(Br)cc2)CC1(O)C(F)(F)F` (stereo not drawn)?
Cl transport mod: 0.39; Lmaj promast: -1; WT yeast gro inh: 9; Diaphorase inh: 6; Diaph act CS: 0.9; ROMK primary: 0.58

What do the screens show for `Cc1ccccc1Cn1c(=N)n(CC(O)c2ccco2)c2ccccc21` (stereo not drawn)?
Lmaj promast: 78*; WT yeast gro inh: 5; Diaphorase inh: 16; Diaph act CS: 0.8

What do the screens show for `CN(C)CC(O)COC(c1ccc(Cl)cc1)c1ccc(Cl)cc1` (stereo not drawn)?
Cl transport mod: 0.085; Lmaj promast: 99*; WT yeast gro inh: 30; Diaphorase inh: 9; Diaph act CS: 0.9; ROMK primary: -1.8

How did O=C(NNC(=O)c1cccs1)c1ccc([N+](=O)[O-])cc1 do in these assays?
Cl transport mod: -2.6; Lmaj promast: -9; WT yeast gro inh: 9; Diaphorase inh: 0; Diaph act CS: 1; ROMK primary: 0.89

What do the screens show for `CNC(=S)N1N=C(c2ccc(Br)cc2)CC1c1ccc(Br)cc1` (stereo not drawn)?
Cl transport mod: -0.18; Lmaj promast: 100*; WT yeast gro inh: 7; Diaphorase inh: 12; Diaph act CS: 0.9; ROMK primary: -0.64

What do the screens show for `CC(/C=C/c1ccco1)=N/NC(=O)c1ccccc1Cl`?
Cl transport mod: -0.33; Lmaj promast: -4; WT yeast gro inh: 6; Diaphorase inh: 14; Diaph act CS: 0.9
